HSF-1 act: HSF-1 activators, primary screen, NIH3T3-HGL cells, MG132 stress, luminescence, single point; AID 504408, 2011; NIH3T3-HGL HSF-1 luciferase reporter, 8 h; 100% = twice DMSO control signal; activation, % at 9 µM; hit rate 1.7% among 300,000;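 active = mean replicate activation of at least 50% with a set share of replicates each reaching 50%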;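 also: 0% = median of the neutral control wells and 100% = twice that signal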
Hsp70 activator: Hsp70 transcriptional activators, primary screen, cell-based, HeLa, Hsp70 promoter luciferase, luminescence, 10 µM; HeLa Hsp70 promoter luciferase reporter; scaled: vehicle 0, proteasome-inhibitor control 100%; activation, % at 10 µM; hit rate 0.04% among 200,000; AID 1203, 2008;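 active = activation above the mean across all tested compounds plus 3 SD, cutoff set per campaign, cut at about 5.5% in these data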;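 also: 100% = MG132 at 30 µM as the positive control and 0% = DMSO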
HSF1 inh: HSF1 inhibitors in luciferase reporter cells, primary screen, cell-based, NIH3T3, luminescence; NIH3T3-HGL HSE-luciferase, MG132-induced, luminescence 8 h; stronger effect = lower value; activity change, negative = inhibition, % at 7.5 µM (by protocol); hit rate 0.77% among 300,000; AID 2098, 2009;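 active = more than half of replicate wells show activity change below -50%, luminescence cut by over half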;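 also: luciferase reports HSF-1 transcriptional activity via heat shock element; 0% = median of DMSO wells and -100% = zero luminescence signal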
HSP90 inh: HSP90 inhibitors, primary screen, cell lysate, luminescence. Heat shock protein HSP 90 (rabbit reticulocyte lysate; luciferase refolding). Rabbit reticulocyte lysate, luciferase refolding luminescence, 3 h. inhibition, % at 5.6 µM. hit rate 0.91% among 290,000. AID 1789, 2009;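 active = inhibition above the screen-wide mean plus 3 SD, computed separately per campaign, cut at about 16% in these data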;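 also: 0% = DMSO wells and 100% = 60 µM geldanamycin wells; inhibitors lower the luminescence because luciferase stays unfolded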
TbHK1 inh: Trypanosoma brucei hexokinase 1 inhibitors, primary screen, biochemical, G6PDH-coupled NADH absorbance, MLSCN library; hexokinase 1 [Trypanosoma brucei]; inhibition, % at 10 µM; AID 1430, 2008; recombinant TbHK1, G6PDH-coupled NADH A340; hit rate 0.11% among 220,000;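 active = inhibition of 50% or more in the single-dose primary screen; inactive = inhibition below 50%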
HKDC1 inh: HKDC1 hexokinase inhibitors, primary screen, biochemical, fluorescence, uHTS | hit rate 0.16% among 340,000 | Q2TB90 | AID 493160, 2011 | recombinant HKDC1, G6PDH/diaphorase resazurin coupled fluorescence | inhibition, % at 20 µM;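 active = inhibition above about 35% when tested at 20 µM, limit read from the data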;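 also: plate controls were DMSO wells with enzyme for no effect and DMSO wells lacking enzyme for full effect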
Target sequence (Q2TB90 whole entry, looked up): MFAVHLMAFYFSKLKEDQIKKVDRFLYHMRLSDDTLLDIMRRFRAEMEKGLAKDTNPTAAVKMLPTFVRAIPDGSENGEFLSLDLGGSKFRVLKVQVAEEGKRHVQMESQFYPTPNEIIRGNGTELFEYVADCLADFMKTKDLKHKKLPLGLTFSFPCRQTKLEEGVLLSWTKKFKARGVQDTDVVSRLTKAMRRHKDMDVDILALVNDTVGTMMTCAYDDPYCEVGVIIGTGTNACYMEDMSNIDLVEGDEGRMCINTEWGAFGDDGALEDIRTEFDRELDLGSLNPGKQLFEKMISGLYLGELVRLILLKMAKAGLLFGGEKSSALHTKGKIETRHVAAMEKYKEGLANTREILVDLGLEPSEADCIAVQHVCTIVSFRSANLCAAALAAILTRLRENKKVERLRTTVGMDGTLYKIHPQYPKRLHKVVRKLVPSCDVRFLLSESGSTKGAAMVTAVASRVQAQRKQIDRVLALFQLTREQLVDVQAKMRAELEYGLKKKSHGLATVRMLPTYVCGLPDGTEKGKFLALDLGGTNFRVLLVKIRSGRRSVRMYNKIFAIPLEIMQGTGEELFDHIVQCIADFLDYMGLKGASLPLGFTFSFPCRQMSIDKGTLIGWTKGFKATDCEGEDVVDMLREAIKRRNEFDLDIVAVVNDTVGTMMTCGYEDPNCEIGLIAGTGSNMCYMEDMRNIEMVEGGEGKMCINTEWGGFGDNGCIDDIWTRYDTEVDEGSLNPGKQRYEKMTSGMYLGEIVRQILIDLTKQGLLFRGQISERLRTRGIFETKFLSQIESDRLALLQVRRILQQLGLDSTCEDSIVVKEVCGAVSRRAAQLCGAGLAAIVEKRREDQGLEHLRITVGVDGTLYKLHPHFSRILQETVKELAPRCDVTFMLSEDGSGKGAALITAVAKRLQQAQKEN
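Test system: HK5 enzyme. Quantity: 5 µg/mL HK5 final. Reagent: glucose and ATP substrates. Schedule: 90 min reaction incubation at room temperature, dark. Technique: resazurin-to-resorufin fluorescence via G6PDH and diaphorase coupling, 525/613 nm. Control set: DMSO wells with and without enzyme mix.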
Numbers without * were called inactive; . = not tested or not shown. The list is not random: actives were taken first. Their share in the collection is about 3.1%.

SMILES	HSF-1 act	Hsp70 activator	HSF1 inh	HSP90 inh	TbHK1 inh	HKDC1 inh
CC(/C=N\NC(=O)c1cc(C)oc1C)=C\c1ccccc1	-55.3	0.1	-52.1*	-3.1	8.7	-5.7
CC1CCc2ccccc2N1CC(=O)Nc1cccc(S(=O)(=O)N2CCCC2)c1 (centres undefined)	.	.	.	.	.	0.6
CSc1ccc(-c2nc(CSCC(=O)NC3CC3)c(C)o2)cc1	-38.8	.	-21.1	0.3	.	-4.0
COc1cc(NC(=O)c2ccc(C)cc2)c(OC)cc1NC(=O)CN1CCOCC1	60.3*	0.0	52.1	0.7	-6.3	8.6
COc1ccc(CC(=O)N(Cc2ccccc2)c2ccc(C)cc2)cc1OC	22.2	.	13.1	-2.6	.	0.7
O=C(Cn1ncc(Cl)c(Cl)c1=O)N1CCN(S(=O)(=O)c2ccc3ccccc3c2)CC1	76.5*	1.0	60.6	-1.2	-5.9	12.9
Cc1ccc2oc(C(=O)N3CCN(c4cccc(C)n4)CC3)c(C)c2c1	10.2	.	21.9	-2.0	.	-0.3
NC(=O)[C@@H]1CCCN1C(=O)c1ccc2nc(Cc3cccc(Cl)c3)oc2c1	18.0	.	8.5	-2.3	.	-2.9
COc1c(Cl)cnn(-c2ccc(C)cc2)c1=O	45.3	-0.4	17.4	4.5	1.6	-3.9
O=[N+]([O-])c1ccc(F)cc1OCc1nc(-c2cccs2)no1	66.0*	0.1	27.6	-1.6	-0.2	-0.6
Cc1cc(C)c(C(=O)/C=C/c2cccc3ccccc23)c(=O)[nH]1	83.8*	-0.4	65.4	5.4	5.1	12.7
O=c1c2ccccc2sn1-c1cc(S(=O)(=O)N2CCOCC2)ccc1N1CCOCC1	-2.8	-0.4	-0.4	2.1	50.1*	-0.5
O=C1CCCC2=C1C(c1ccc(O)c(O)c1)c1c(ccc3ncccc13)N2 (centres undefined)	11.3	0.1	-0.4	-4.4	-11.0	8.2
CCc1ccc(NC(=O)CCc2nnc3ccc(N4CCC5(CC4)OCCO5)nn23)cc1	-9.0	.	-3.4	0.0	.	-1.2
Cc1ccc(-c2nc3c(c(=O)[nH]c(=O)n3Cc3ccccc3)n2Cc2ccccc2)o1	61.8*	0.0	19.6	2.7	-2.4	-1.4
COc1cc([N+](=O)[O-])cc(/C=N/NC(=O)c2ccc(C)nc2)c1O	-12.9	0.0	-16.9	-1.8	-5.2	-13.3
COc1ccc2ccccc2c1C1CC(=O)N2CN(C3CCCCC3)CSC2=C1C#N (centres undefined)	-63.6	-0.5	-53.7*	-2.7	-14.2	13.9
COc1ccc(C(=O)n2nc(C)cc2Nc2ccccc2)cc1	51.6*	0.1	16.4	-0.4	-14.5	26.1
Brc1ccc(-n2cnc(-c3ccccc3)c2)cc1	77.5*	.	45.9	4.2	.	1.6
O=C(NC(NC(=O)c1ccccc1)C(=O)c1ccccc1)c1ccccc1	-4.5	0.3	-4.1	-2.1	2.9	-3.4
CSCC[C@H](NC(=O)OC(C)(C)C)C(=O)N1CCC(C(=O)N[C@@H](C)C(=O)NCc2ccc(F)cc2)CC1	9.5	.	-0.5	-5.9	.	-4.8
COc1ccc(C(=O)N2CCN(c3ccccc3Cl)CC2)cc1S(=O)(=O)NC1CC1	.	.	.	.	.	-5.0
COC(=O)c1ccc2ccccc2n1	18.8	.	4.7	.	.	1.9
Cc1ccc(Nc2nnc(SCC(=O)Nc3ccc(S(=O)(=O)N4CCOCC4)cc3)s2)cc1	71.9*	-0.2	15.3	-3.6	17.5	2.9
Cc1cc2nnc(SCC(=O)NCC(c3ccccc3)N(C)C)n2c2ccccc12 (centres undefined)	-4.5	.	-4.8	2.3	.	-3.3
SMILES	HSF-1 act	Hsp70 activator	HSF1 inh	HSP90 inh	TbHK1 inh	HKDC1 inh
COc1ccccc1NC(=O)CN1CCN(CC(=O)Nc2ccccc2Cl)CC1	242.6*	.	156.7	-3.9	.	-7.2
COCCNC(=O)C(OC(=O)c1cccs1)c1ccccc1 (centres undefined)	-63.1	-0.3	-54.7*	-0.5	5.1	0.2
O=C(NCCc1ccc(O)c(O)c1)C1COc2ccccc2O1 (centres undefined)	120.8*	.	70.9	-7.8	.	-5.1
Cc1ccc(Nc2nc3ccccc3s2)c(C)c1	66.1*	-0.2	10.8	3.4	1.7	-0.1
CN(CC(=O)NCCc1ccc(Cl)cc1)S(=O)(=O)c1ccc2c(c1)c(=O)n(C)c(=O)n2C	7.3	-0.3	2.1	-4.3	-9.5	-4.5
COc1ccc(CN(C)CC(=O)Nc2ccccc2C(=O)NC2CC2)cc1	.	.	.	.	.	3.7
O=C(NCCc1ccccc1)[C@@H]1CC=C[C@@H]2CCN(C3CCCCC3)C(=O)[C@@H]21	1.1	.	-1.8	.	.	-2.7
C/C(=N\NC(=O)c1ccoc1C)c1cccc2ccccc12	57.3*	.	31.0	2.5	.	-3.2
O=C(NCc1nc2ccccc2[nH]1)C1=C[C@H](c2ccc(C(F)(F)F)cc2)C[C@H](OCCCCO)O1	3.8	.	-3.6	.	.	-0.9
O=C(CCN1C(=O)S/C(=C/c2ccccc2)C1=O)Nc1ccc(O)c(C(=O)O)c1	3.3	.	-2.9	-0.4	.	7.4
Cc1cc(C)c(S(=O)(=O)N2CCN=C2c2ccccc2)cc1C	-2.1	-0.2	-5.1	-1.8	3.0	-10.1
Cc1ccc2c(c1)c1c(n2CC(O)CN2CCOCC2)CCCC1 (centres undefined)	-75.8	.	-69.7*	-4.0	.	.
CCOC(=O)CSc1cc(C)c(C#N)c2nc3ccccc3n12	58.5*	0.4	21.2	1.2	1.1	26.6
O=C(CCNS(=O)(=O)c1cccc2nsnc12)Nc1ccc2c(c1)OCCO2	-27.9	-0.5	-26.7	4.4	-14.8	-2.8
COc1ccc(Cn2c(CCC(=O)O)nc3cccnc32)cc1	17.4	0.1	-1.5	-0.8	-0.7	-4.2
O=C(Nc1ccc(NC(=O)c2ccco2)nc1)c1ccco1	3.2	-0.4	14.8	14.0	-4.7	-3.0
COc1ccc(CCN2CCCC(CN(C)C(=O)c3ccoc3)C2)cc1 (centres undefined)	24.3	.	0.9	-1.4	.	-1.5
C=CCOc1ccc(/C=C2\SC(=S)N(NS(=O)(=O)c3ccccc3)C2=O)cc1	6.7	.	9.6	-0.3	.	11.0
CC(C)c1ccc2oc(=O)cc(CN3CCCCC3)c2c1	-62.1	.	-54.3*	0.5	.	-1.5
CCN(CC)CCn1c(NC(=O)c2ccc(C)cc2)nc2ccccc21	57.0*	.	14.1	-3.2	.	-5.9
O=C(OCC(=O)N1CCN(C(=O)c2ccco2)CC1)c1cc(-c2ccco2)nc2ccccc12	-16.6	-0.5	-4.4	5.8	-6.5	37.1*
Cc1cn([C@H]2C[C@H](O)[C@@H](CCC(=O)NCCc3cnc[nH]3)O2)c(=O)[nH]c1=O	.	.	.	.	.	-8.5
COc1cccc2sc(Nc3nnc(-c4ccccc4Cl)o3)nc12	9.3	0.5	-0.8	-4.2	3.3	-19.8

Screening results from PubChem BioAssay.
